HePTP inhibitor – inhibitors of human HePTP phosphatase, primary screen, biochemical, absorbance, leukemia target | inhibition, % at 20 µM | Tyrosine-protein phosphatase non-receptor type 7 (Homo sapiens), P35236 | recombinant HePTP phosphatase activity, OD absorbance | AID 521, 2006 | hit rate 0.64% among 110,000; in the data active means inhibition above about 50%;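 further: plate controls were vehicle for no effect and reference inhibitor for full effect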
tolC growth inh – growth inhibitors of E. coli tolC mutant, primary screen, strain BW25113 ΔtolC::kan, 384-well; OD615; growth inhibition, % at 10 µM (by protocol); hit rate 2.2% among 65,000;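 active means growth inhibition at or above a cutoff equal to the mean over every tested compound plus 3 SD, cut at about 60% in these data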;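 further: growth measured after 20 h incubation at 37 °C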
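Test system: tolC-deleted E. coli BW25113 | Medium: LB with kanamycin 50 µg/mL | Compound dosing: Single concentration, 10 µM final per compound | Schedule: 37 °C, 20 h exposure | Measured by: OD at 615 nm | Evaluation: Percent growth inhibition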
PostGolgi yeast – phenotypic screen on post-Golgi transport, primary screen; post-Golgi transport phenotypic cell assay; inhibition, % at 10 µM; hit rate 0.9% among 98,000;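 further: yeast cells grown in 1536-well plates; yeast grown about 18 h at 30C before absorbance read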
Ecoli WT expand – growth inhibitors of wild-type E. coli, primary screen, strain BW25113, expanded library, OD600. OD600 absorbance. growth inhibition, % at 100 µM. hit rate 0.15% among 98,000. AID 710, 2007;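 active means growth inhibition above about 50% at one test dose, limit read from the data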;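 further: growth measured after 20 h incubation at 37 °C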
PostGolgi ctrl – growth inhibition of yeast control strain, primary screen, counter-screen for post-Golgi transport modulator project; efflux-deficient yeast background strain, growth absorbance A615, 16 h; inhibition, % at 10 µM; hit rate 5% among 98,000
PLAP activator – PLAP enzyme activators, biochemical, luminescence, HTS | purified PLAP enzyme, luminescent substrate read-out; stronger effect = higher value | activation fold at 20 µM | hit rate 1.2% among 96,000 | AID 696, 2007; in the data active means activation fold above about 2
Target sequence (P05187 whole entry, looked up): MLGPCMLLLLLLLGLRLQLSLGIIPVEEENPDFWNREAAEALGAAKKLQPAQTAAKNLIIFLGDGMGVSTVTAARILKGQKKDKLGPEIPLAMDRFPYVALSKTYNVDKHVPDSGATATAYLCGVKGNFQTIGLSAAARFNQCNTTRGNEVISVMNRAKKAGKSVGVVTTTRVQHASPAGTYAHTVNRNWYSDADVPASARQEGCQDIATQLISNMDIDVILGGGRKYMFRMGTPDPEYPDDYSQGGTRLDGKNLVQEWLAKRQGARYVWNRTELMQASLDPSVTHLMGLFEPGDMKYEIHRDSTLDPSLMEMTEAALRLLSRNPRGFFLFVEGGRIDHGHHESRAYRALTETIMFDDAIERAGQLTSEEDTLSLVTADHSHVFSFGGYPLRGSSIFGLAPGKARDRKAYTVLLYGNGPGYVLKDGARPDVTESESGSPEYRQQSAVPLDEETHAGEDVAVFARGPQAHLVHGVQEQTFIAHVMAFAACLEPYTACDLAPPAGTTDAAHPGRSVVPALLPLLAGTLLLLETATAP
* marks the source's active call; other numbers are inactive results; nt = not tested or not shown. A selection: hits, their analogues and other compounds. The true share with any hit is near 5.5%. Unless noted, no stated cut-off is given here; in the data, active means inhibition above about 30%; inactive means the rest.

SMILES	HePTP inhibitor	tolC growth inh	PostGolgi yeast	Ecoli WT expand	PostGolgi ctrl	PLAP activator
CN1Cc2cc(C(=O)c3ccccc3O)cnc2NC1=O	nt	nt	-10	10	1	1.2
CCN(CC)C(=O)C(=O)NNC(=O)COc1ccc(Cl)cc1	4	nt	nt	nt	nt	nt
Cc1ccc2c(C)nc(Nc3nc(CSc4nnnn4-c4ccccc4)cc(=O)[nH]3)nc2c1	20	-5	7	-8	10	2.2*
COC(=O)c1ccc(Cl)c(NC(=O)NC23CC4CC(CC(C4)C2)C3)c1	nt	nt	16	-13	31*	0.9
COc1ccc(-c2nnc3sc(C4CCCCC4)nn23)cc1OC	0	33	22	-4	14	2.1*
O=[N+]([O-])c1cc(S(=O)(=O)C(F)(F)F)ccc1Sc1nc2ccccc2s1	nt	nt	41*	20	92*	0.6
COc1ccccc1-c1cc(C(F)(F)F)nc(S(=O)(=O)CCCC(=O)NC(C)C)n1	4	6	2	-11	43*	0.9
O=C(c1csc2ccccc12)N1CCN(c2ccc(Cl)c(Cl)c2)CC1	nt	nt	18	-15	36*	0.9
O=C(CNC(=O)c1cccs1)NCC(=O)OCc1ccc(Cl)cc1	nt	nt	-1	5	32*	1
COc1cccc(NC(=O)c2ccccc2-c2nc(-c3ccccc3)no2)c1	3	28	-3	-11	42*	1
CCCN(CCC)c1nc2ccccc2n2c(C)nnc12	7	43	10	0	45*	1.5
O=C(Nc1cccnc1)Nc1ccc(Br)cc1Cl	4	18	-10	3	35*	1
O=C(OCc1cccc2ccccc12)c1ccc2c(=O)[nH]c(CN3CCOCC3)nc2c1	4	10	-7	-3	0	1.5
CCN1CCN(CCCNC(=O)c2cc3cc4ccc(OC)cc4nc3o2)CC1	5	-3	13	0	35*	1.5
N#CC1=C(N)C(C#N)(C#N)C(c2cccnc2)C2CC(c3ccccc3)CC=C12 (stereo not given)	nt	nt	71*	0	14	1
COc1ccc(NC(=O)c2cc3c(-c4ccc(OC)c(OC)c4)nn(C)c3s2)cc1OC	nt	nt	-3	-11	18	2.3*
CC(=O)c1c(C)oc2c1cc(O)c1c2c(-c2ccccc2)nn1-c1ccccc1	9	nt	nt	nt	nt	nt
O=C(Nc1ccc(Cl)cc1)NC1CCCC1Cc1ccco1 (stereo not given)	4	100*	4	23	22	0.9
Cc1ccc2nc3c(cc(C#N)c(=O)n3CCN3CCOCC3)c(=O)n2c1	-2	-20	nt	nt	nt	1
Cc1ccc(OCCCCCCn2ccnc2)c(C)c1	-6	nt	nt	nt	nt	nt
CN(C)S(=O)(=O)Oc1ccsc1C(=O)Nc1cccc(Cl)c1Cl	nt	nt	-10	-12	32*	0.9
O=S(=O)(NCCOCC(F)(F)C(F)F)c1ccc2oc3ccccc3c2c1	-7	27	4	4	41*	0.9
O=C(Nc1cccc(Cl)c1)N1CCN(C/C=C/c2ccccc2)CC1	11	-9	40*	18	4	1.4
Cc1ccc(C(=O)Nc2ccc(Br)cc2)cc1S(=O)(=O)Nc1ccc(Cl)cn1	-4	nt	nt	nt	nt	nt
Cc1cc(C)cc(OCC(=O)NNC(=O)c2cc(C)[nH]n2)c1	nt	nt	18	1	-4	2.7*
SMILES	HePTP inhibitor	tolC growth inh	PostGolgi yeast	Ecoli WT expand	PostGolgi ctrl	PLAP activator
COc1ccc(S(=O)(=O)N2Cc3ccccc3CC2C(=O)Nc2nccs2)cc1 (stereo not given)	nt	nt	-4	-6	36*	1
N=c1nc(N)nc2n1NC(c1ccc(Cl)cc1)=CS2	1	nt	nt	nt	nt	nt
Cc1cc(=O)[nH]c(SCC(=O)C23CC4CC(CC(C4)C2)C3)c1C#N	-5	70*	1	-8	11	0.8
COc1cccc(OCCc2c(C)n[nH]c2C)c1	nt	nt	21	5	0	1.1
Cc1cc(C=C(C#N)C#N)c(C)n1-c1cccc(Cl)c1	4	nt	nt	nt	nt	nt
CCCN(CCC)CCCNC(=O)c1cc2cc3ccc(OC)cc3nc2o1	8	-2	5	-3	40*	1.6
Cc1ccc(S(=O)(=O)N2CCN(C3CCCCC3)CC2)cc1	6	nt	nt	nt	nt	nt
COc1ccc(OC(C)C(=O)Nc2ccc3c(c2)OCCO3)cc1 (stereo not given)	-4	nt	nt	nt	nt	nt
CCOc1ccc(C(=O)Nc2ccc(-c3nc4ccccc4o3)c(O)c2)cc1[N+](=O)[O-]	104*	nt	nt	nt	nt	nt
CC(C(=O)N1c2ccccc2-c2c(ssc2=S)C1(C)C)N1C(=O)c2ccccc2C1=O (stereo not given)	-20	nt	nt	nt	nt	nt
O=C1c2[nH]nc(-c3ccccc3O)c2C(c2cccc(O)c2)N1Cc1ccco1 (stereo not given)	nt	nt	6	18	15	2.2*
COc1cccc(NC2=C(Cl)C(=O)N(c3ccccc3C)C2=O)c1	7	nt	nt	nt	nt	nt
CN(C)C(=O)N1CCC(C(=O)NCc2ccc(F)cc2)CC1	5	-7	-13	9	2	1
Cc1ccc(N2NC(=O)/C(=C/c3ccc(O)c([N+](=O)[O-])c3)C2=O)cc1	-21	nt	nt	nt	nt	nt
Cc1ccc2oc(C(F)(F)F)cc(=O)c2c1	1	nt	nt	nt	nt	nt
COC(=O)c1cccc(NC(=O)COc2ccccc2C(C)(C)C)c1	0	nt	nt	nt	nt	nt
O=C(CSc1ccc(Cl)cc1)N1CCN(c2ccc([N+](=O)[O-])cc2Cl)CC1	nt	nt	82*	-22	78*	1
CN(c1ccccc1)S(=O)(=O)c1ccc(NC(=O)c2ccc(-c3ccccc3)cc2)cc1	nt	nt	1	-18	15	0.8
Cc1ccc(NC(=O)CSc2nc3ccccc3c(=O)n2CCCC(=O)N2CCCC2)cc1	6	11	-12	-6	6	1
COc1ccc(CCN=Cc2c(O)[nH]c(=O)[nH]c2=O)cc1	-2	nt	nt	nt	nt	nt
CCOC(=O)c1c(NC(=O)c2ccc([N+](=O)[O-])cc2)sc2c1CCN(C(=O)OCC)C2	2	nt	nt	nt	nt	nt
Cc1cc(N2CCCCC2)nc(SCc2ccc(C#N)cc2)n1	5	78*	1	0	40*	1
Cc1ccc(OCCCCCSC#N)cc1C	-5	nt	nt	nt	nt	nt
COc1cc(/C=N/NC(=O)c2c(-c3ccccc3)noc2C)ccc1O	nt	nt	4	-1	-1	1
O=c1cc(CO)occ1OCc1cccc(F)c1	nt	nt	11	7	33*	1.1
Cc1ccc(NC(=O)CSc2nnc(CCNC(=O)OC(C)(C)C)o2)c(C)c1	nt	nt	-2	3	35*	1.4
O=[N+]([O-])c1ccc(NCCNS(=O)(=O)c2ccccc2)c(C(F)(F)F)c1	nt	nt	-7	0	13	0.6
Fc1ccc2[nH]c3c(N4CCN(C5CCCCC5)CC4)ncnc3c2c1	12	-11	11	6	-3	2.3*

Screening data deposited in PubChem BioAssay by several laboratories.
